From ChEMBL document CHEMBL1255570, “Click-chemistry-derived triazole ligands of arginine-glycine-aspartate (RGD) integrins with a broad capacity to inhibit adhesion of melanoma cells and both in vitro and in vivo angiogenesis” (J Med Chem, 2010) come the findings set out here.

As usually defined, the IC50 is the concentration that inhibits the measured activity by half. High values mean weaker potency in that assay, low ones greater potency in that assay.

Assay [1] deals with Integrin alpha-V/beta-3 (Homo sapiens, UniProt P05106+P06756). Description: Displacement of [125I]echistatin from human integrin alphaVbeta3. The class given is protein-complex assay. In outline:
(§1)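 Solid-phase competition binding to αvβ3 and αvβ5 purified from human placenta. Receptors coated overnight at 4 °C (αvβ3 at 500 ng/mL, αvβ5 at 1000 ng/mL) in Tris pH 7.4 buffer with Ca2+, Mg2+ and Mn2+, then blocked with 1% BSA. [125I]echistatin used at 0.05 nM (αvβ3) or 0.1 nM (αvβ5) against test compound from 100 μM to 0.01 nM. Incubation 3 h at room temperature, in triplicate. Nonspecific binding defined with 1 μM unlabeled echistatin. IC50 taken as 50% inhibition of radioligand binding.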
(In a radioligand displacement assay an active substance lowers the binding of a labelled ligand.)

Assay [2] has as its target Integrin alpha-V/beta-5 (Homo sapiens, UniProt P06756+P18084). Description: Displacement of [125I]echistatin from human integrin alphaVbeta5. The class given is protein-complex assay. In outline:
as §1

Chain of Integrin alpha-V/beta-3 (P05106 27-788 limits assumed): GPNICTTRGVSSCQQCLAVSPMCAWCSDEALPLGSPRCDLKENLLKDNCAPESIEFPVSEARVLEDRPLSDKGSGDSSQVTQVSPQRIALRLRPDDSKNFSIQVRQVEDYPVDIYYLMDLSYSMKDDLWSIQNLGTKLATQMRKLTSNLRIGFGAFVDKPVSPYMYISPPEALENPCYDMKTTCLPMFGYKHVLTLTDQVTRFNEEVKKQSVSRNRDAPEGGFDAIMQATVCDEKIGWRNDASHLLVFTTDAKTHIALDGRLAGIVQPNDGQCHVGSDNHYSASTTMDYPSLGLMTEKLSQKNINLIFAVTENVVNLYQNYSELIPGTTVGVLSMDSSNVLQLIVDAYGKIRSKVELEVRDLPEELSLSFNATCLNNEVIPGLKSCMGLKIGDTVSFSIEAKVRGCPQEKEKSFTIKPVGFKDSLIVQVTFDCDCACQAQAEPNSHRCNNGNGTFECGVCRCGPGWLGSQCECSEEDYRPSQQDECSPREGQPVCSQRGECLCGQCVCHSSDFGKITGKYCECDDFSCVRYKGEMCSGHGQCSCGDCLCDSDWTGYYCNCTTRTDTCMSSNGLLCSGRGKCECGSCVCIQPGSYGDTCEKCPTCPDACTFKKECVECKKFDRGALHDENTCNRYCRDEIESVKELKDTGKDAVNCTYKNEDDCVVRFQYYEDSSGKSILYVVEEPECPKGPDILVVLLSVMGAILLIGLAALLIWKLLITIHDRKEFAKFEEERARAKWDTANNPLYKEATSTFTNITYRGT
Chain of Integrin alpha-V/beta-3 (P06756 31-889 limits assumed): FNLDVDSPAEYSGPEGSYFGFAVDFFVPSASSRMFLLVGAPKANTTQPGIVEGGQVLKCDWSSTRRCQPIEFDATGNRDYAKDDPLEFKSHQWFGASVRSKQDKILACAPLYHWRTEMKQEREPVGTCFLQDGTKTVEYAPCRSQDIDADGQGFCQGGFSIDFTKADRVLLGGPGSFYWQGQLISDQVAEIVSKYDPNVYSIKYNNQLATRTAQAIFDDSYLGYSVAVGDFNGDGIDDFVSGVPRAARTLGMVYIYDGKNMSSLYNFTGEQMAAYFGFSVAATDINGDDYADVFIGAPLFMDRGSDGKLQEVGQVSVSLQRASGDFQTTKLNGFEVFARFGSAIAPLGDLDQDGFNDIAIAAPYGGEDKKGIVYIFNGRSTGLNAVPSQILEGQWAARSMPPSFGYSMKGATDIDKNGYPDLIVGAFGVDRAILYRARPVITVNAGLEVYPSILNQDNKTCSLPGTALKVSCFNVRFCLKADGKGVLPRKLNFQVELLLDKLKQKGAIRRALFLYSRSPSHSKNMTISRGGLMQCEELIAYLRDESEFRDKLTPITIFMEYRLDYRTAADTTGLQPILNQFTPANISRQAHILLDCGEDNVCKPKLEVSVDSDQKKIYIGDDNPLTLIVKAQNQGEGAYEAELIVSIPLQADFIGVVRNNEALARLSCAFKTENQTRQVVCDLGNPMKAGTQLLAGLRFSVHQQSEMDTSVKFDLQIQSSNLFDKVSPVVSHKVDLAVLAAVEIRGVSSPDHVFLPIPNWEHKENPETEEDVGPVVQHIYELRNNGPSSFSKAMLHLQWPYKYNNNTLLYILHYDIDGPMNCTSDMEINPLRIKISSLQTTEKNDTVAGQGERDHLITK
Chain of Integrin alpha-V/beta-3 (P06756 891-1048 limits assumed): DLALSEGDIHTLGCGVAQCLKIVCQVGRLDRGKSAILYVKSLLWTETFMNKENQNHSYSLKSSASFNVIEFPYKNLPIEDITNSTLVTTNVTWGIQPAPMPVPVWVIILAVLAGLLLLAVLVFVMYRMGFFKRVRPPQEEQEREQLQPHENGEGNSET
Chain of Integrin alpha-V/beta-5 (P06756 31-889 limits assumed): as the sequence (P06756 31-889 limits assumed) above
Chain of Integrin alpha-V/beta-5 (P06756 891-1048 limits assumed): as the sequence (P06756 891-1048 limits assumed) above
Chain of Integrin alpha-V/beta-5 (P18084 24-799 limits assumed): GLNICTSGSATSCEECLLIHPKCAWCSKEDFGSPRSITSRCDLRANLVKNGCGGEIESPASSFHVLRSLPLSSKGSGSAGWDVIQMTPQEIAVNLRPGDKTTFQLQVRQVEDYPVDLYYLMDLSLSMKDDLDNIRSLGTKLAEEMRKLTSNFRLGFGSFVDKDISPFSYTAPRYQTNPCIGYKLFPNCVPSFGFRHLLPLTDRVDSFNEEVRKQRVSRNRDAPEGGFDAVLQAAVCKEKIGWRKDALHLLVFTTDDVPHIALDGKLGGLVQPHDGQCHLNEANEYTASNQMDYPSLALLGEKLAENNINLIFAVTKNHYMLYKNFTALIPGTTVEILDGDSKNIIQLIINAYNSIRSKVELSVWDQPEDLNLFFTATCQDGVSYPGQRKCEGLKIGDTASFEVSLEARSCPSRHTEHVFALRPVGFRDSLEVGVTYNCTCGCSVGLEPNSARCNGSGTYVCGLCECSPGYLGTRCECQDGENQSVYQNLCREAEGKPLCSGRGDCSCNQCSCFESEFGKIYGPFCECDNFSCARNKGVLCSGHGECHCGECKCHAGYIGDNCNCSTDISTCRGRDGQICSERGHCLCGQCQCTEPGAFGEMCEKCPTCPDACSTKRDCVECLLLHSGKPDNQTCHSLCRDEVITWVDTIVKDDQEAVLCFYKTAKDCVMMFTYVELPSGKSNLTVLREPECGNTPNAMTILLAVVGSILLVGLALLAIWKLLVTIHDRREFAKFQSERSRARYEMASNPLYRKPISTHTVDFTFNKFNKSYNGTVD

For the molecule `NC(N)=NCc1cn(CC(=O)N(CC(=O)O)c2ccccc2)nn1`, the IC50 in assay [1] and in assay [2] was over 10 µM throughout.
As to `N=C(N)NCCc1cn(CC(=O)N(CC(=O)O)c2ccccc2)nn1`, the IC50 in assay [1] and in assay [2] was over 10 µM throughout.
Turning to `NC(N)=NCCCc1cn(CC(=O)N(CC(=O)O)c2ccccc2)nn1`, the IC50 in assay [1] and in assay [2] was over 10 µM throughout.
On to `N=C(N)N1CCN(CCc2cn(CC(=O)N(CC(=O)O)c3ccccc3)nn2)CC1`, for which the IC50 in assay [1] and in assay [2] was over 10 µM throughout.
